Mdm2 MdmX PPI: disrupts the human Mdm2-MdmX interaction. SaOS-2 split-luciferase Mdm2/MdmX complementation, luminescence. inhibition, % at 8 µM. 3% of 330,000 active. AID 485346;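 active = inhibition of at least 50% at 8 µM in the primary screen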
UPR XBP1 act: activators of adaptive arm of unfolded protein response (XBP1) | CHO-XBP1 luciferase reporter, IRE1-XBP1 UPR activation, luminescence; percent of tunicamycin response, DMSO as zero | AID 463104 | activation, % at 20 µM | 0.33% of 330,000 active;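 active = versus positive control, 20 µM dose yields 30% or more activation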
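Material – CHO cell line with stable XBP1 luciferase reporter · Buffer or medium – F12 plus 10% FBS · Compound – single point, 20 µM final compound, 1% DMSO · Schedule – 16-18 h cell attachment at 37 °C, then 6 h compound exposure · Signal – Steady-Glo luminescence read · Benchmarks – high control tunicamycin 10 µg/mL final, low control DMSO vehicle only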
Apaf1 inhib: human Apaf-1 inhibition. 0.71% of 330,000 active. inhibition, % at 20 µM. O14727. reconstituted apoptosome caspase-3 activity, DEVD-Rh110 fluorescence; active = inhibition of at least 40% at 20 µM
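Material: biochemical Apaf-1 apoptosome reconstitution. Medium: Hepes buffer, pH 7.5. Also added: cytochrome c activation, bis-DEVD rhodamine 110 substrate. Timing: 30 min compound preincubation, 50 min activation, room temperature. Measured by: rhodamine 110 fluorescence at Ex 480/Em 540 nm.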
CHOP UPR activ: activators of apoptotic arm of unfolded protein response (CHOP). CHO-CHOP luciferase reporter, UPR activation, luminescence; percent of tunicamycin response over DMSO baseline. activation, % at 10 µM. 0.34% of 330,000 active;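 active = at 10 µM dose, activation of 40% or more, normalized to positive control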
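measured by = luciferase luminescence | assay system = CHO-CHOP cells, stable luciferase reporter of PERK-eIF2a-CHOP signalling | amount = 500 reporter cells seeded per well | timing = 6 h compound exposure at 37 °C after overnight seeding | controls = positive tunicamycin 10 µg/mL, negative DMSO alone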
UBC13 inh: human UBC13 polyubiquitination inhibition | UBC13 polyubiquitin chain formation, TR-FRET | P61088 | inhibition, % at 20 µM | 0.47% of 330,000 active | AID 485273; in the data active = inhibition above about 45%, passing the limit was not always enough
UPR XBP1 confirm: confirmation of adaptive unfolded protein response (XBP1) activators | CHO-XBP1 IRE1-XBP1 luciferase reporter, luminescence | shares compounds with UPR XBP1 act | AID 485299 | 63% of 1,000 active | activation, % at 20 µM;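 active = reporter signal at least 30% of the positive control's activation in two or more of four replicate wells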
Casp3 UBC13 ctr: counter-screen for UBC13 inhibitors: human caspase-3 inhibition; shares compounds with UBC13 inh; Recombinant caspase-3, Caspase-Glo 3/7 luminescence, 60 min; inhibition, % at 20 µM; 4% of 1,400 active; AID 488856;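 active = mean inhibition across replicates above about 26%, limit read from the data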
UBC13 confirm: confirmation of human UBC13 polyubiquitin inhibitors. shares compounds with UBC13 inh. UBC13 polyubiquitination, TR-FRET, biochemical. inhibition, % at 10 µM. 68% of 1,400 active; in the data active = inhibition above about 45%
Mdm2 MdmX conf: human Mdm2/MdmX binding inhibition, confirmed; luminescent assay; shares compounds with Mdm2 MdmX PPI; AID 489028; inhibition, % at 8 µM; 55% of 10,000 active; in the data active = inhibition above about 40%
FLuc counter: counter-screen for Mdm2/MdmX inhibitors: full-length luciferase. shares compounds with Mdm2 MdmX PPI. SaOS-2 full-length luciferase counterscreen, luminescence. inhibition, % at 8 µM. 77% of 6,200 active;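 active = mean inhibition at 8 µM reaching about 37%, which flags the compound as non-specific, limit read from the data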;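 note: p53-null SaOS-2 cells with luciferase driven by a doxycycline-inducible promoter; compound on cells about two nights before reading with doxycycline added after day one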
A number is an active result; n = inactive; x = no result shown. A selection: hits, their analogues and other compounds. The true share with any hit is near 4.1%.

SMILES	Mdm2 MdmX PPI	UPR XBP1 act	Apaf1 inhib	CHOP UPR activ	UBC13 inh	UPR XBP1 confirm	Mdm2 MdmX conf	others
Cc1ccc2scc(CN3CCCC3)c2c1	n	n	n	n	n	x	x
CSc1ccc(-c2nc(O)c3cnccn23)cc1	n	n	n	n	n	x	x
COc1ccc(-n2nc3c(N4CCC(C(=O)NCCc5ccccc5C)CC4)nnc(C)c3c2C)cc1	n	50	n	n	n	n	x
COc1ccc(-c2sc3ccccc3c2-c2ccc(OCCN(C)C)cc2)cc1	100	44	77	n	87	58	49	Casp3 UBC13 ctr=n;UBC13 confirm=81;FLuc counter=n
c1ccc(-c2cc(-c3nnc4n3N=C(c3ccc5ccccc5c3)CS4)[nH]n2)cc1	56.9	32.2	n	n	n	n	78.3	FLuc counter=75.8
CCOC(=O)c1nnc(-c2ccc(C)cc2)nc1Oc1ccccc1Cl	51	37	n	n	n	49	n
CC(=O)Nc1c(O)nc(SCc2ccccc2C#N)[nH]c1=O	n	n	n	n	n	x	x
O=C(COC(=O)CN1C(=O)C2CCCCC2C1=O)NCc1ccc(Cl)cc1Cl (stereo unspecified)	n	n	n	n	n	x	x
CCN(C[C@H]1N[C@@](CC)(C(=O)OC)[C@H]2C(=O)N(Cc3ccccc3)C(=O)[C@@H]12)S(=O)(=O)c1ccc(C)cc1	n	n	n	n	n	x	x
O=C(Nc1ccc([N+](=O)[O-])cc1)C(Cc1ccccc1)N1C(=O)c2cccc3cccc(c23)C1=O (stereo unspecified)	63	42	n	n	n	46	n
CC(=O)Nc1ccc(-c2cc(-c3ccc(NC(C)=O)cc3)nc(-c3ccccc3)n2)cc1	58	46	n	n	n	n	n
CNC(=S)N/N=C1\C(=O)c2cccc3cccc1c23	87	33	n	n	n	n	n
Cc1ccccc1NC(=O)Nc1nnc(Cc2ccc([N+](=O)[O-])cc2)s1	66.6	72.5	n	n	n	n	n
COc1ccc(NC(=O)CNC(=O)c2nn(-c3ccc(OC)c(OC)c3)c(=O)c3ccccc23)c(OC)c1	n	n	n	n	n	x	x
CNc1ncnc(Sc2ccc(Cl)cc2)c1[N+](=O)[O-]	n	n	n	n	n	x	x
CC1CCN(CCNC(=S)Nc2ccc(Cl)cc2)CC1	n	n	n	n	n	x	x
O=C1N=C(N2CCCCC2)S/C1=C\c1ccncc1	n	n	n	n	n	x	x
COc1ccc([N+](=O)[O-])cc1COc1ccc2c(-c3ccccc3)cc(=O)oc2c1	51.5	47.5	n	n	n	142.6	n
CCCCN1C(=O)C(=O)c2cc(Cl)ccc21	54	42	n	n	n	38	n
COc1ccc(S(=O)(=O)NC(C)C(=O)N2CCCC2)cc1C (stereo unspecified)	n	n	n	n	n	x	x
CC1=C(C(=O)OC2CCCCC2)C(c2ccc(N(C)C)cc2)NC(=O)N1 (stereo unspecified)	n	n	n	n	n	x	x
COc1cccc(C(=O)Nc2ccc3c(c2)C(=O)c2ccccc2C3=O)c1	n	91	n	n	n	n	x
COc1cc(Cl)ccc1OCc1cc(C(=O)NCCCN2CCCC2=O)no1	n	n	n	n	n	x	x
CC1=C(C(N)=O)C(c2cccs2)NC(=S)N1 (stereo unspecified)	n	n	n	n	n	x	x
C/C(=N/NC(=O)c1ccc(Cl)s1)c1ccc(NC(=O)COc2ccc(Cl)cc2)cc1	78	37	n	n	n	53	n
SMILES	Mdm2 MdmX PPI	UPR XBP1 act	Apaf1 inhib	CHOP UPR activ	UBC13 inh	UPR XBP1 confirm	Mdm2 MdmX conf	others
Cc1cc(C)c(NS(=O)(=O)c2cccc3cccnc23)c(C)c1	n	n	n	n	n	x	x
Cc1cc(C)cc(OCC(=O)NNC(=O)c2cc(C)[nH]n2)c1	n	n	n	n	n	x	x
O=S(=O)(c1ccccc1)N(CC1CO1)c1cccc2ccccc12 (stereo unspecified)	n	n	n	n	n	x	x
CCN(CC)S(=O)(=O)c1ccc2c(c1)C(=NO)c1cc(S(=O)(=O)N(CC)CC)ccc1-2	83.2	51.6	n	n	n	78.6	67.8	FLuc counter=n
O=C(NC(=S)N1CCN(c2nc(-c3ccccc3)cs2)CC1)c1cncc(Br)c1	n	n	n	n	n	x	x
O=C(CSc1ccccc1)Nc1ccncc1	n	n	n	n	n	x	x
CCCCNC(=O)c1ccc(Cn2c(=S)[nH]c3c([nH]c4ccc(OC)cc43)c2=O)cc1	88.8	40.6	n	n	n	63.9	n
Cc1ccc(S(=O)(=O)N2CCC(C(=O)Nc3cc(C(F)(F)F)ccc3N3CCOCC3)CC2)cc1C	n	n	n	n	n	x	x
CCOc1ccc(OCC(=O)N(CCC2=CCCCC2)c2c(N)n(Cc3ccccc3)c(=O)[nH]c2=O)cc1	68	31	n	n	n	n	56	FLuc counter=92
Cc1cc(C)c2c(CCl)cc(=O)oc2c1	70.5	40.7	n	n	n	37.8	61.0	FLuc counter=99.6
Cc1c(CCOC(=O)C23CC4(C)CC(C)(CC(C)(C4)C2)C3)sc[n+]1CC(=O)c1ccccc1	n	40	n	n	70	65	x	Casp3 UBC13 ctr=n;UBC13 confirm=88
O=C(N/N=C/c1ccccc1Cl)c1[nH]c2ccc(Br)cc2c1-c1ccccc1	89	50	n	n	n	59	75	FLuc counter=106
CCC(C)Sc1cccc(-c2nc3ccc(C)cn3c2NC2CCCCC2)c1 (stereo unspecified)	n	n	n	n	n	x	x
COc1ccc(N2CCN(CCCNC(=O)CCC(=O)N3CCOc4ccc(Cl)cc43)CC2)cc1	n	n	n	n	n	x	x
COc1ccc(-c2csc(NC(=S)NC(=O)/C=C/c3ccco3)n2)cc1Br	85.0	202.0	n	n	n	201.5	65.2	FLuc counter=59.1
Clc1ccc2c(c1)C(N1CCNCC1)Cc1ccccc1S2 (stereo unspecified)	101	63	n	n	n	72	100	FLuc counter=39
C/C(Cl)=C\Cn1c(O)c(N=NC(N)=S)c2cc(Br)ccc21	75	84	n	n	n	120	49	FLuc counter=74
c1ccc(-c2nnc3sc(Cc4cccs4)nn23)cc1	n	n	n	n	n	x	x

Compound activity (PubChem)
